From ChEMBL document CHEMBL3739303, “Targeting the Src Homology 2 (SH2) Domain of Signal Transducer and Activator of Transcription 6 (STAT6) with Cell-Permeable, Phosphatase-Stable Phosphopeptide Mimics Potently Inhibits Tyr641 Phosphorylation and Transcriptional Activity” (J Med Chem, 2015)
Calls of active or inactive are those of the source. No cut-off for these calls is given here.

Key:
[1] = target: T1, Signal transducer and activator of transcription 6 (Homo sapiens) (UniProt P42226); assay: Inhibition of IL-13-stimulated STAT6 SH2 domain phosphorylation in human Beas-2B cells assessed as inhibition of CCL26 mRNA expression preincubated for 2 hrs followed by stimulation with IL-13 for 24 hrs by RT-PCR analysis
T1 sequence (whole entry): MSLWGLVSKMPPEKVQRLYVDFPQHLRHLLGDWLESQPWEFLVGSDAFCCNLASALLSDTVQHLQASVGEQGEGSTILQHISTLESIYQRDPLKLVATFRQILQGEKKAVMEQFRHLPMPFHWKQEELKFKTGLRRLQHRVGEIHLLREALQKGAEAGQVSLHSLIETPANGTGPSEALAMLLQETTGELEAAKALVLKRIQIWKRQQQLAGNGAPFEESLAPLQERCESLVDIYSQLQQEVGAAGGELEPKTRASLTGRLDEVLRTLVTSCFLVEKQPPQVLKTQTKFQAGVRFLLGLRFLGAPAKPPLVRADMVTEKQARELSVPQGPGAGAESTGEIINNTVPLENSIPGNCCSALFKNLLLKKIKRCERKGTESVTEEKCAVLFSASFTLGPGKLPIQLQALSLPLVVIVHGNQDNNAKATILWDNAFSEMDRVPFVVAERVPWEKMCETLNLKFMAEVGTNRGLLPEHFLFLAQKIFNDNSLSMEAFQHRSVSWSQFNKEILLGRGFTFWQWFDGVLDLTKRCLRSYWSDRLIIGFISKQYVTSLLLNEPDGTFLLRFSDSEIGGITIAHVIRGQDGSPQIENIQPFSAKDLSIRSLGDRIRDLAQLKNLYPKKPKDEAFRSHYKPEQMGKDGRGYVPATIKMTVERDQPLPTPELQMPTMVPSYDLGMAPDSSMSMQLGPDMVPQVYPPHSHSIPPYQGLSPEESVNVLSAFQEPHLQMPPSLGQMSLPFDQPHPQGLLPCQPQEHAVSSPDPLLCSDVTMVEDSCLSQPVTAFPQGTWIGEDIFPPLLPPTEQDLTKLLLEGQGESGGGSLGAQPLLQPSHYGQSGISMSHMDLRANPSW

[2] = target: T1, Signal transducer and activator of transcription 6 (Homo sapiens); assay: Inhibition of IL-13-stimulated STAT6 SH2 domain phosphorylation in human Beas-2B cells assessed as inhibition of CCL26 mRNA expression at 100 nM preincubated for 2 hrs followed by stimulation with IL-13 for 24 hrs by RT-PCR analysis relative to control
[3] = Cytotoxicity against human BEAS2B cells assessed as cell viability after 72 hrs by MTS assay; format: cell-based; conditions: beas-2b
In short: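 Beas-2B seeded at 2000 cells/well; 10 mM DMSO stocks serially diluted in DMSO and equal amounts added to cultures; 72 h at 37 °C; medium replaced by 1:5 MTS/PBS, 1 h further incubation; viable cells read as optical density at 490 nm.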

[4] = target: Signal transducer and activator of transcription 3 (Mus musculus) (UniProt P42227); assay: Inhibition of IL6-induced STAT3 phosphorylation at S727 in CD4+ T lymphocytes isolated from C57BL/6J mouse preincubated for 2 hrs followed by activation with plate-bound anti-CD3/anti-CD28 for 15 mins by Western blot analysis
Mus musculus = species on record: Mus musculus; assay: Inhibition of IL2-induced STAT5 phosphorylation at Y694 in CD4+ T lymphocytes isolated from C57BL/6J mouse at 0.5 to 5 uM preincubated for 2 hrs followed by activation with plate-bound anti-CD3/anti-CD28 and IL2 for 15 mins by Western blot analysis; format: cell-based
In short: (§1)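 CD4+ T cells from C57BL/6J mice, sorted by AutoMACS; activated 15 min with plate-bound anti-CD3 and/or anti-CD28 with IL-2, IL-6 or IL-4; lysed with protease inhibitors plus 10 mM NaF and 1 mM Na3VO4; Bradford-normalised immunoblots for pSTAT1 (Tyr701), pSTAT5 (Tyr694), pSTAT6 (Tyr641) and total STATs.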

[5] = target: T2, Signal transducer and activator of transcription 1 (Mus musculus) (UniProt P42225); assay: Inhibition of IL6-induced STAT1 phosphorylation at Y701 in CD4+ T lymphocytes isolated from C57BL/6J mouse preincubated for 2 hrs followed by activation with plate-bound anti-CD3/anti-CD28 and IL6 for 15 mins by Western blot analysis; format: cell-based
T2 sequence (whole entry): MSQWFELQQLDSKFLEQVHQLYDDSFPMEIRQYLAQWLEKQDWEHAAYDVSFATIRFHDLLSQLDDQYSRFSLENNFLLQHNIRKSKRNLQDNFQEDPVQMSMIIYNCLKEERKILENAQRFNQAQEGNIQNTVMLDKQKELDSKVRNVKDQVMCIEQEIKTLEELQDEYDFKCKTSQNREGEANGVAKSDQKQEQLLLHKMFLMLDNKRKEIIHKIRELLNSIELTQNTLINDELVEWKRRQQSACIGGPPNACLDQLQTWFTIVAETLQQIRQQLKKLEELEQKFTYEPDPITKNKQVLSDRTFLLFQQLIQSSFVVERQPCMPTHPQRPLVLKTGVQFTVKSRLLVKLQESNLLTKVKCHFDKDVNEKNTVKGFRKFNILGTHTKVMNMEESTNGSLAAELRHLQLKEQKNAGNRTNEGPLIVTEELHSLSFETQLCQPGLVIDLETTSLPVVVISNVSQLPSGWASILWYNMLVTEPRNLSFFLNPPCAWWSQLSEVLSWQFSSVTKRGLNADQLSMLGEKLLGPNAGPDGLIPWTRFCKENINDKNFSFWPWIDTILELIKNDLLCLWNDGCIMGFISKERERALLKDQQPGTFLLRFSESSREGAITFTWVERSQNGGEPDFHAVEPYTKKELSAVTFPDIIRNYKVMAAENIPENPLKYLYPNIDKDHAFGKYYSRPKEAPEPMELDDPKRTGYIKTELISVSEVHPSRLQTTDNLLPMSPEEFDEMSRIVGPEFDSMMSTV
In short: as §1

[6] = target: RAC-alpha serine/threonine-protein kinase (Homo sapiens) (UniProt P31749); assay: Inhibition of EGF-induced AKT phosphorylation at S473 in human MDA-MB-468 cells at 5 uM incubated for 2 hrs followed by stimulation with EGF for 1 hr by Western blot assay; format: cell-based
[7] = target: T1, Signal transducer and activator of transcription 6 (Homo sapiens); assay: Inhibition of IL4-induced STAT6 phosphorylation in human MDA-MB-468 cells at 0.1 to 5 uM incubated for 2 hrs followed by stimulation with IL4 for 1 hr by Western blot assay; format: cell-based
In short: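 MDA-MB-468 breast cancer cells serum-starved, treated with prodrugs, then IL-4 stimulated; pSTAT6 read by Western blot.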

Sequence of Signal transducer and activator of transcription 3 (Mus musculus) (P42227 whole entry): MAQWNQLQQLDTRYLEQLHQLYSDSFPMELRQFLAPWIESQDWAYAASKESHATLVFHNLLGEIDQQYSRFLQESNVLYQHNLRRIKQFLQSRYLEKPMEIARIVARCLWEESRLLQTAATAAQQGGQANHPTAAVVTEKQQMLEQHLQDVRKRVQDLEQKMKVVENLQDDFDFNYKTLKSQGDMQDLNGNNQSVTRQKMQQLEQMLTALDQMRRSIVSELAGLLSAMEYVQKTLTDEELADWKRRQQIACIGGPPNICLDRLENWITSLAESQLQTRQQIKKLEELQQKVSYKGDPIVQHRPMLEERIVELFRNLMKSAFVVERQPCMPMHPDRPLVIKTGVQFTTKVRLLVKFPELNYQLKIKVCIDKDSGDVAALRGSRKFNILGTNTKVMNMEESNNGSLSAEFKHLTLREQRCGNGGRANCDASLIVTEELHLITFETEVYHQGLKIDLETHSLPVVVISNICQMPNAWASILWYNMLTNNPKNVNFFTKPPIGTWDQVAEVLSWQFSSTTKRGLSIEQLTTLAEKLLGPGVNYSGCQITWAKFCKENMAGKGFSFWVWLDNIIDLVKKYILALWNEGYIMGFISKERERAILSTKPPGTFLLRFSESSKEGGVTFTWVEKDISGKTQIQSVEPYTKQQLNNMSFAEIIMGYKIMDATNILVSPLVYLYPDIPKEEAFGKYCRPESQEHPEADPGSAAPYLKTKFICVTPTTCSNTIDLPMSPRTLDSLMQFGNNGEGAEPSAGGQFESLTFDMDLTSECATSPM
Sequence of RAC-alpha serine/threonine-protein kinase (Homo sapiens) (P31749 whole entry): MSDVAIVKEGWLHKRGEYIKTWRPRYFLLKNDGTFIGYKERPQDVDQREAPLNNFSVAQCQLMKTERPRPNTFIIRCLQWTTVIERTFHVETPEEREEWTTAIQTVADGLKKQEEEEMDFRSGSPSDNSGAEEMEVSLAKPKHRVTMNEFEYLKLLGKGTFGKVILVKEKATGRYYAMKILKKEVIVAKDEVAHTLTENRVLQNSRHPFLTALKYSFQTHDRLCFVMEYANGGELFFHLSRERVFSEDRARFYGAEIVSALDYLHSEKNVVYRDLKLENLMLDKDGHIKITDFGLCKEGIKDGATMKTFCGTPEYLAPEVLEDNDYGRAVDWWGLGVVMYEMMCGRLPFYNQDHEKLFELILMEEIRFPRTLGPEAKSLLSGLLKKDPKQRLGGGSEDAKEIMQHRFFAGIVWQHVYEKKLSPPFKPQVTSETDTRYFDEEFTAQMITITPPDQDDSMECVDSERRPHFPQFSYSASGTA

inhibition [1]: Dose-dependent effect
inhibition [2]: > 50%
inhibition [4]: inactive
inhibition [5]: inactive
inhibition [6]: Active
inhibition [7]: Active
Structure (SMILES): C/C(=C\C(=O)N[C@H](C(=O)N1CCC[C@H]1C(=O)N(C)c1ccccc1)C(C)(C)C)c1ccc(C(F)(F)P(=O)(OCOC(=O)C(C)(C)C)OCOC(=O)C(C)(C)C)cc1
Activity [3]: Non-toxic
inhibition (Mus musculus): Active
